Experiments:
[1] = Inhibition of Hepatitis C virus 1b BK NS5B Cdelta21 polymerase by scintillation proximity assay; set-up: species or system Hepatitis C virus (isolate BK)
Hepatitis C virus [2] = assay: Antiviral activity against HCV 1b infected in human HuH7 cells assessed as total viral RNA level after 48 hrs by RT-qPCR analysis; type: functional, organism-based, Hepacivirus hominis, genotype 1b, Huh-7
Outline: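 Huh7/Clone A genotype 1b replicon cells, seeded at 40,000 per well in growth medium without G418, incubated overnight at 37 °C, 5% CO2. Compounds serially diluted in DMSO (final 0.5%), seven concentrations in triplicate, 48 h at 37 °C. Total RNA extracted and replicon RNA quantified by TaqMan RT-qPCR, normalized to untreated cells (100%).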

[3] = Cytotoxicity against human HuH7 cells; type: cell-based, Huh-7
Hepatitis C virus [4] = assay: Antiviral activity against HCV 1a infected in human HuH7 cells assessed as total viral RNA level after 48 hrs by RT-qPCR analysis; type: functional, organism-based, Hepacivirus hominis; conditions: subtype 1a, Huh-7, 48 h
[5] = system: RNA-directed RNA polymerase (Hepacivirus hominis), O39930 [P495L]; assay: Inhibition of HCV 1b BK NS5B polymerase NNI-1 allosteric site P495L mutant by scintillation proximity assay relative to wild-type; conditions: Hepatitis C virus (isolate BK)
Chain of RNA-directed RNA polymerase (Hepacivirus hominis), O39930 [P495L] (O39930 entry or part of it P495L): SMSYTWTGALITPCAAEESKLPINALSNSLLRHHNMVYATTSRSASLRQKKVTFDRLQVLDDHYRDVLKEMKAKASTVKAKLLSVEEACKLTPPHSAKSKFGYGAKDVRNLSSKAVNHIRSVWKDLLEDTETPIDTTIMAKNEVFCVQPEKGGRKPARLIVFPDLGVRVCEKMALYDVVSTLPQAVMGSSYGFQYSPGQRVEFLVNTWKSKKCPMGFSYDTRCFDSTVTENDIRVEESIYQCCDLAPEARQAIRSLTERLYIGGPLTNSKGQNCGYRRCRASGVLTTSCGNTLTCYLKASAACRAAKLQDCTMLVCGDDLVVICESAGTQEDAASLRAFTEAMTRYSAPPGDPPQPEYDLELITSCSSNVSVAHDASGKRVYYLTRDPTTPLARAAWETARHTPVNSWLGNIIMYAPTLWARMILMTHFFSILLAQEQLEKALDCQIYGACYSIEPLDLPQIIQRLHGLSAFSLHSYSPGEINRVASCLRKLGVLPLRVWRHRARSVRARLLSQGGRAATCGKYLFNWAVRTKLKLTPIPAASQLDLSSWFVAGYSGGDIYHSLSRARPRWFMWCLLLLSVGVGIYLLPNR
Outline: (§1)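 SPA polymerase assay at 22 °C: 50 nM genotype 1b BK NS5B (C-terminal 21-residue deletion), mutant and wild-type, preincubated with inhibitor in pH 7.5 Tris buffer with MgCl2, DTT, KCl, BSA and 5% DMSO. Started with [3H]UTP, 1 µM UTP, biotinylated oligo(rU12) and poly(rA); stopped at 120 min with streptavidin SPA beads, then CsCl, then counted. Fold-change in inhibition over wild-type.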

[6] = system: RNA-directed RNA polymerase (Hepacivirus hominis), O39930 [M423F]; assay: Inhibition of HCV 1b BK NS5B polymerase NNI-2 allosteric site M423F mutant by scintillation proximity assay relative to wild-type; conditions: Hepatitis C virus (isolate BK); outline: as §1
Chain of RNA-directed RNA polymerase (Hepacivirus hominis), O39930 [M423F] (O39930 entry or part of it M423F): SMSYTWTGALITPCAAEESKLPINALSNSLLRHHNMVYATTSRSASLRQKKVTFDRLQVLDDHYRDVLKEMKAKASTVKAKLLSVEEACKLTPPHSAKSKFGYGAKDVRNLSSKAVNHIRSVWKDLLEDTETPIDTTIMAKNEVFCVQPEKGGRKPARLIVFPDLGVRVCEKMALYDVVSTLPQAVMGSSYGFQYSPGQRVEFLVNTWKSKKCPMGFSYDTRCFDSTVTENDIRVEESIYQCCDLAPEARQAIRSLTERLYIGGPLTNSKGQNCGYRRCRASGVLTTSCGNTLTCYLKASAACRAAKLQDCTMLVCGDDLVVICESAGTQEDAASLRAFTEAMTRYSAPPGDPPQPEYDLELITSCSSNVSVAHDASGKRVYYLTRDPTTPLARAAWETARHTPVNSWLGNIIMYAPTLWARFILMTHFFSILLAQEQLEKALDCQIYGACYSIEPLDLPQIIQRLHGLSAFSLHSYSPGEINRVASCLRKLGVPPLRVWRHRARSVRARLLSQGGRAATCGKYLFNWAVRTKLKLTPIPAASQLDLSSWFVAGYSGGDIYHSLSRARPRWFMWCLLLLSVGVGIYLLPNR

[7] = Hepatitis C virus, genotype 1b, Huh-7, 48 h, read-out: EC50

Compound	IC50 [1] [µM]	EC50 (Hepatitis C virus [2]; [7]) [µM]	EC50 (Hepatitis C virus [2]; huh-7)	EC50 (Hepatitis C virus [4]) [µM]	GI50 ([3]; HuH7 cells, read-out: GI50) [µM]	GI50 ([3]; huh-7)	fold change (FC) [5]	fold change (FC) [6]
COc1cc2c(=O)c(COCc3ccc(Cl)cc3)cn(Cc3ccccc3)c2cc1OC	100		Not Active			Not Active		
CN1CCN(c2cc3c(cc2F)c(=O)c(NC(=O)NCc2ccc(Cl)cc2)cn3Cc2ccc(Cl)cc2)CC1	> 150		Not Active			Not Active		
O=C(NCc1ccc(Cl)cc1)c1cn(Cc2ccc(Cl)cc2)c2cc(N3CCOCC3)c(F)cc2c1=O	16		Not Active			Not Active		
COc1cc2c(=O)c(C(=O)c3ccc(C)cc3)cn(CCc3ccccc3)c2cc1OC	110		Not Active			Not Active		
COc1cc2c(=O)c(C(=O)c3ccc(C)cc3)cn(Cc3ccc(N)cc3)c2cc1OC	140		Not Active			Not Active		
COc1cc2c(=O)c(C(=O)c3ccc(C)cc3)cn(Cc3ccccc3)c2cc1OC	170		Not Active			Not Active		
COc1cc2c(=O)c(C(=O)c3ccc(C)cc3)cn(CC3CC3)c2cc1OC	120		Not Active			Not Active		
CN(Cc1ccc(Cl)cc1)C(=O)c1cn(Cc2ccc(Cl)cc2)c2cc(N3CCOCC3)c(F)cc2c1=O	330		Not Active			Not Active		
CCOC(=O)c1cn(Cc2ccc(Cl)cc2)c2cc(OC)c(OC)cc2c1=O	16	> 15			> 15			
CN1CCN(c2cc3c(cc2F)c(=O)c(NC(=O)NCc2ccccc2)cn3Cc2ccccc2)CC1	26		Not Active			Not Active		
COc1cc2c(=O)c(C(=O)c3ccc(C)cc3)cn(Cc3ccc(C(C)C)cc3)c2cc1OC	1.15	11.7			15.5		1	> 200
COc1cc2c(=O)c(S(=O)(=O)CCc3ccc(Cl)cc3)cn(Cc3ccccc3)c2cc1OC	> 150		Not Active			Not Active		

The remaining compounds from weak to strong by IC50 [1], led by results:

IC50 [1] [µM]	EC50 (Hepatitis C virus [2]; [7]) [µM]	EC50 (Hepatitis C virus [2]; huh-7)	EC50 (Hepatitis C virus [4]) [µM]	Compound	GI50 ([3]; HuH7 cells, read-out: GI50) [µM]	GI50 ([3]; huh-7)	fold change (FC) [5]	fold change (FC) [6]
9	38			COc1cc2c(=O)c(C(=O)c3ccc(C)cc3)cn(CC3CCCCC3)c2cc1OC	22			
4.6		Not Active		CN1CCN(c2cc3c(cc2F)c(=O)c(NC(=O)Cc2ccccc2)cn3Cc2ccc(Cl)cc2)CC1		Not Active		
2.2		Not Active		COc1cc2c(=O)c(C(=O)c3ccc(C)cc3)cn(CCCc3ccccc3)c2cc1OC		Not Active		
2		Not Active		CN1CCN(c2cc3c(cc2F)c(=O)c(NC(=O)Cc2ccc(Cl)cc2)cn3Cc2ccccc2)CC1		Not Active		
1.1	11.7			COc1cc2c(=O)c(C(=O)c3ccc(C)cc3)cn(Cc3ccc(Cl)cc3)c2cc1OC	15.5			
1.1		Not Active		COc1cc2c(=O)c(C(=O)c3ccc(C)cc3)cn(Cc3ccc(Cl)c(Cl)c3)c2cc1OC		Not Active		
0.85	> 50			COc1cc2c(=O)c(C(=O)c3ccc(C)cc3)cn(Cc3ccc(S(N)(=O)=O)cc3)c2cc1OC	> 25			
0.68	9.5			COc1cc2c(=O)c(C(=O)c3ccc(C)cc3)cn(Cc3ccc(C(C)(C)C)cc3)c2cc1OC	> 25			
0.5	25.3			COc1cc2c(=O)c(C(=O)c3ccc(C)cc3)cn(Cc3ccc(S(C)(=O)=O)cc3)c2cc1OC	> 50			
0.41	> 12			COc1cc2c(=O)c(C(=O)c3ccc(C)cc3)cn(Cc3ccc(C(F)(F)F)cc3F)c2cc1OC	> 25			
0.06	1.2			COc1cc2c(=O)c(C(=O)OCc3cccc(C)c3)cn(Cc3ccc(C(F)(F)F)cc3F)c2cc1OC	7.3			
0.02	1.2			COc1cc2c(=O)c(C(=O)OCc3ccc(Cl)cc3)cn(Cc3ccc(Cl)cc3)c2cc1OC	28.3			
0.02	1.7			O=C(OCc1ccc(Cl)cc1)c1cn(Cc2ccc(Cl)cc2)c2cc(N3CCOCC3)c(F)cc2c1=O	> 12			
0.015	0.71			COc1cc2c(=O)c(C(=O)OCc3ccccc3C)cn(Cc3ccc(C(F)(F)F)cc3F)c2cc1OC	31			
0.01	0.12		0.41	O=C(OCc1ccc(Cl)cc1)c1cn(Cc2ccc(Cl)cc2)c2cc(N3CCNCC3)c(F)cc2c1=O	1.1			
0.008	0.23			COc1cc2c(=O)c(C(=O)OCc3ccc(C)cc3)cn(Cc3ccc(C(F)(F)F)cc3F)c2cc1OC	20			
